# According to ChEMBL document CHEMBL1817556, “Substituted lactam and cyclic azahemiacetals modulate Pseudomonas aeruginosa quorum sensing” (Bioorg Med Chem, 2011):
# Columns and labels:
# [1] = biological target: T1, Acyl-homoserine-lactone synthase (Pseudomonas aeruginosa (strain ATCC 15692 / PAO1 / 1C / PRS 101 / LMG12228)) (UniProt P33883); test: Modulation of Pseudomonas aeruginosa lacZ-fused lasI expressed in Escherichia coli DH5alpha co-expressing pBAD-lasR assessed as 3-oxo-C12-AHL-induced effect at 0.92 mM after 3 hrs by beta-galactosidase assay relative to control
# T1 sequence (whole entry): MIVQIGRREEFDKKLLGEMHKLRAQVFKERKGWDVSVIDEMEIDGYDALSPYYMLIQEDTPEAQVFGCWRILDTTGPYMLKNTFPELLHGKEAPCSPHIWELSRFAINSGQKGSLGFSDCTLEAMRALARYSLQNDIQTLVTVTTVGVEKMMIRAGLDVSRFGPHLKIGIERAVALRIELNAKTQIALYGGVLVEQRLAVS
# Outline: (§1)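 E. coli DH5α carrying pSC11 (PlasI-lacZ translational fusion) and pJN105L (PBAD-lasR) was grown overnight in LB with ampicillin (100 μg/ml) and gentamicin (15 μg/ml), then diluted to OD600 0.150. Arabinose (0.2% w/v), 3-oxo-C12-AHL (2 μM) and test compound or DMSO were added. Cultures were shaken 3 h at 37 °C. β-Galactosidase activity was read in Miller units and expressed as % of the solvent sample. Triplicates per biological replicate, repeated at least twice; paired two-tailed t-test.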
# [2] = biological target: 3-(3-hydroxydecanoyloxy)decanoate synthase (Pseudomonas aeruginosa (strain ATCC 15692 / PAO1 / 1C / PRS 101 / LMG12228)) (UniProt Q51559); test: Modulation of Pseudomonas aeruginosa lacZ-fused rhlA expressed in Escherichia coli DH5alpha co-expressing Ptac-rhlR assessed as C4-AHL-induced effect at 0.69 mM after 4 hrs by beta-galactosidase assay relative to control
# Outline: (§2)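 E. coli DH5α carrying pECP61.5 (Ptac-rhlR, PrhlA-lacZ), grown overnight in LB with ampicillin 100 μg/ml and diluted to OD600 0.150. At OD600 1.0, 1 mM IPTG, 2 μM C4-HSL and compound or DMSO were added. Cultures were shaken 4 h at 37 °C, then β-galactosidase was read in Miller units. Activity is % of solvent sample, from triplicates per biological replicate, with at least two repeats.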
# [3] = biological target: 3-(3-hydroxydecanoyloxy)decanoate synthase (Pseudomonas aeruginosa (strain ATCC 15692 / PAO1 / 1C / PRS 101 / LMG12228)) (UniProt Q51559); test: Modulation of Pseudomonas aeruginosa lacZ-fused rhlA expressed in Escherichia coli DH5alpha co-expressing Ptac-rhlR assessed as C4-AHL-induced effect at 0.23 mM after 4 hrs by beta-galactosidase assay relative to control
# Outline: (§3)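 rhl reporter: E. coli DH5α carrying pECP61.5 (Ptac-rhlR, PrhlA-lacZ) was grown overnight in LB with ampicillin (100 μg/ml) only, then diluted to OD600 0.150. It was induced with 1 mM IPTG, and 2 μM C4-HSL plus compound or DMSO were added at OD600 1.0. Cultures were shaken 4 h at 37 °C. β-Galactosidase activity was read in Miller units as % of the solvent sample. Triplicates per biological replicate, at least two repeats; paired two-tailed t-test.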
# [4] = biological target: 3-(3-hydroxydecanoyloxy)decanoate synthase (Pseudomonas aeruginosa (strain ATCC 15692 / PAO1 / 1C / PRS 101 / LMG12228)) (UniProt Q51559); test: Modulation of Pseudomonas aeruginosa lacZ-fused rhlA expressed in Escherichia coli DH5alpha co-expressing Ptac-rhlR assessed as C4-AHL-induced effect at 0.92 mM after 4 hrs by beta-galactosidase assay relative to control; outline: as §2
# [5] = biological target: T1, Acyl-homoserine-lactone synthase (Pseudomonas aeruginosa (strain ATCC 15692 / PAO1 / 1C / PRS 101 / LMG12228)); test: Modulation of Pseudomonas aeruginosa lacZ-fused lasI expressed in Escherichia coli DH5alpha co-expressing pBAD-lasR assessed as 3-oxo-C12-AHL-induced effect at 0.69 mM after 3 hrs by beta-galactosidase assay relative to control; outline: as §1
# [6] = biological target: 3-(3-hydroxydecanoyloxy)decanoate synthase (Pseudomonas aeruginosa (strain ATCC 15692 / PAO1 / 1C / PRS 101 / LMG12228)) (UniProt Q51559); test: Modulation of Pseudomonas aeruginosa lacZ-fused rhlA expressed in Escherichia coli DH5alpha co-expressing Ptac-rhlR assessed as C4-AHL-induced effect at 0.46 mM after 4 hrs by beta-galactosidase assay relative to control; outline: as §3
# [7] = biological target: T1, Acyl-homoserine-lactone synthase (Pseudomonas aeruginosa (strain ATCC 15692 / PAO1 / 1C / PRS 101 / LMG12228)); test: Modulation of Pseudomonas aeruginosa lacZ-fused lasI expressed in Escherichia coli DH5alpha co-expressing pBAD-lasR assessed as 3-oxo-C12-AHL-induced effect at 0.23 mM after 3 hrs by beta-galactosidase assay relative to control; outline: as §1
# [8] = biological target: T1, Acyl-homoserine-lactone synthase (Pseudomonas aeruginosa (strain ATCC 15692 / PAO1 / 1C / PRS 101 / LMG12228)); test: Modulation of Pseudomonas aeruginosa lacZ-fused lasI expressed in Escherichia coli DH5alpha co-expressing pBAD-lasR assessed as 3-oxo-C12-AHL-induced effect at 0.46 mM after 3 hrs by beta-galactosidase assay relative to control; outline: as §1
# [9] = biological target: 3-(3-hydroxydecanoyloxy)decanoate synthase (Pseudomonas aeruginosa (strain ATCC 15692 / PAO1 / 1C / PRS 101 / LMG12228)) (UniProt Q51559); test: Modulation of Pseudomonas aeruginosa lacZ-fused rhlA expressed in Escherichia coli DH5alpha co-expressing Ptac-rhlR assessed as C4-AHL-induced effect at 0.78 mM after 4 hrs by beta-galactosidase assay relative to control; outline: as §2
# [10] = biological target: T1, Acyl-homoserine-lactone synthase (Pseudomonas aeruginosa (strain ATCC 15692 / PAO1 / 1C / PRS 101 / LMG12228)); test: Modulation of Pseudomonas aeruginosa lacZ-fused lasI expressed in Escherichia coli DH5alpha co-expressing pBAD-lasR assessed as 3-oxo-C12-AHL-induced effect at 0.78 mM after 3 hrs by beta-galactosidase assay relative to control; outline: as §1
# [11] = biological target: T1, Acyl-homoserine-lactone synthase (Pseudomonas aeruginosa (strain ATCC 15692 / PAO1 / 1C / PRS 101 / LMG12228)); test: Modulation of Pseudomonas aeruginosa lacZ-fused lasI expressed in Escherichia coli DH5alpha co-expressing pBAD-lasR assessed as 3-oxo-C12-AHL-induced effect at 0.39 mM after 3 hrs by beta-galactosidase assay relative to control; outline: as §1
# [12] = biological target: T1, Acyl-homoserine-lactone synthase (Pseudomonas aeruginosa (strain ATCC 15692 / PAO1 / 1C / PRS 101 / LMG12228)); test: Modulation of Pseudomonas aeruginosa lacZ-fused lasI expressed in Escherichia coli DH5alpha co-expressing pBAD-lasR assessed as 3-oxo-C12-AHL-induced effect at 0.19 mM after 3 hrs by beta-galactosidase assay relative to control; outline: as §1
# [13] = biological target: 3-(3-hydroxydecanoyloxy)decanoate synthase (Pseudomonas aeruginosa (strain ATCC 15692 / PAO1 / 1C / PRS 101 / LMG12228)) (UniProt Q51559); test: Modulation of Pseudomonas aeruginosa lacZ-fused rhlA expressed in Escherichia coli DH5alpha co-expressing Ptac-rhlR assessed as C4-AHL-induced effect at 0.58 mM after 4 hrs by beta-galactosidase assay relative to control; outline: as §2
# [14] = biological target: 3-(3-hydroxydecanoyloxy)decanoate synthase (Pseudomonas aeruginosa (strain ATCC 15692 / PAO1 / 1C / PRS 101 / LMG12228)) (UniProt Q51559); test: Modulation of Pseudomonas aeruginosa lacZ-fused rhlA expressed in Escherichia coli DH5alpha co-expressing Ptac-rhlR assessed as C4-AHL-induced effect at 0.19 mM after 4 hrs by beta-galactosidase assay relative to control; outline: as §3
# [15] = biological target: T1, Acyl-homoserine-lactone synthase (Pseudomonas aeruginosa (strain ATCC 15692 / PAO1 / 1C / PRS 101 / LMG12228)); test: Modulation of Pseudomonas aeruginosa lacZ-fused lasI expressed in Escherichia coli DH5alpha co-expressing pBAD-lasR assessed as 3-oxo-C12-AHL-induced effect at 0.58 mM after 3 hrs by beta-galactosidase assay relative to control; outline: as §1
# [16] = biological target: 3-(3-hydroxydecanoyloxy)decanoate synthase (Pseudomonas aeruginosa (strain ATCC 15692 / PAO1 / 1C / PRS 101 / LMG12228)) (UniProt Q51559); test: Modulation of Pseudomonas aeruginosa lacZ-fused rhlA expressed in Escherichia coli DH5alpha co-expressing Ptac-rhlR assessed as C4-AHL-induced effect at 0.39 mM after 4 hrs by beta-galactosidase assay relative to control; outline: as §3
# [17] = biological target: T1, Acyl-homoserine-lactone synthase (Pseudomonas aeruginosa (strain ATCC 15692 / PAO1 / 1C / PRS 101 / LMG12228)); test: Modulation of Pseudomonas aeruginosa lacZ-fused lasI expressed in Escherichia coli DH5alpha co-expressing pBAD-lasR assessed as 3-oxo-C12-AHL-induced effect at 0.67 mM after 3 hrs by beta-galactosidase assay relative to control; outline: as §1
# [18] = biological target: 3-(3-hydroxydecanoyloxy)decanoate synthase (Pseudomonas aeruginosa (strain ATCC 15692 / PAO1 / 1C / PRS 101 / LMG12228)) (UniProt Q51559); test: Modulation of Pseudomonas aeruginosa lacZ-fused rhlA expressed in Escherichia coli DH5alpha co-expressing Ptac-rhlR assessed as C4-AHL-induced effect at 0.50 mM after 4 hrs by beta-galactosidase assay relative to control; outline: as §3
# [19] = biological target: T1, Acyl-homoserine-lactone synthase (Pseudomonas aeruginosa (strain ATCC 15692 / PAO1 / 1C / PRS 101 / LMG12228)); test: Modulation of Pseudomonas aeruginosa lacZ-fused lasI expressed in Escherichia coli DH5alpha co-expressing pBAD-lasR assessed as 3-oxo-C12-AHL-induced effect at 0.17 mM after 3 hrs by beta-galactosidase assay relative to control; outline: as §1
# [20] = biological target: 3-(3-hydroxydecanoyloxy)decanoate synthase (Pseudomonas aeruginosa (strain ATCC 15692 / PAO1 / 1C / PRS 101 / LMG12228)) (UniProt Q51559); test: Modulation of Pseudomonas aeruginosa lacZ-fused rhlA expressed in Escherichia coli DH5alpha co-expressing Ptac-rhlR assessed as C4-AHL-induced effect at 0.67 mM after 4 hrs by beta-galactosidase assay relative to control; outline: as §2
# [21] = biological target: 3-(3-hydroxydecanoyloxy)decanoate synthase (Pseudomonas aeruginosa (strain ATCC 15692 / PAO1 / 1C / PRS 101 / LMG12228)) (UniProt Q51559); test: Modulation of Pseudomonas aeruginosa lacZ-fused rhlA expressed in Escherichia coli DH5alpha co-expressing Ptac-rhlR assessed as C4-AHL-induced effect at 0.17 mM after 4 hrs by beta-galactosidase assay relative to control; outline: as §3
# [22] = biological target: T1, Acyl-homoserine-lactone synthase (Pseudomonas aeruginosa (strain ATCC 15692 / PAO1 / 1C / PRS 101 / LMG12228)); test: Modulation of Pseudomonas aeruginosa lacZ-fused lasI expressed in Escherichia coli DH5alpha co-expressing pBAD-lasR assessed as 3-oxo-C12-AHL-induced effect at 0.50 mM after 3 hrs by beta-galactosidase assay relative to control; outline: as §1
# [23] = biological target: 3-(3-hydroxydecanoyloxy)decanoate synthase (Pseudomonas aeruginosa (strain ATCC 15692 / PAO1 / 1C / PRS 101 / LMG12228)) (UniProt Q51559); test: Modulation of Pseudomonas aeruginosa lacZ-fused rhlA expressed in Escherichia coli DH5alpha co-expressing Ptac-rhlR assessed as C4-AHL-induced effect at 0.33 mM after 4 hrs by beta-galactosidase assay relative to control; outline: as §3
# [24] = biological target: T1, Acyl-homoserine-lactone synthase (Pseudomonas aeruginosa (strain ATCC 15692 / PAO1 / 1C / PRS 101 / LMG12228)); test: Modulation of Pseudomonas aeruginosa lacZ-fused lasI expressed in Escherichia coli DH5alpha co-expressing pBAD-lasR assessed as 3-oxo-C12-AHL-induced effect at 0.33 mM after 3 hrs by beta-galactosidase assay relative to control; outline: as §1
# [25] = biological target: T1, Acyl-homoserine-lactone synthase (Pseudomonas aeruginosa (strain ATCC 15692 / PAO1 / 1C / PRS 101 / LMG12228)); test: Modulation of Pseudomonas aeruginosa lacZ-fused lasI expressed in Escherichia coli DH5alpha co-expressing pBAD-lasR assessed as 3-oxo-C12-AHL-induced effect at 0.35 mM after 3 hrs by beta-galactosidase assay relative to control; outline: as §1
# [26] = biological target: 3-(3-hydroxydecanoyloxy)decanoate synthase (Pseudomonas aeruginosa (strain ATCC 15692 / PAO1 / 1C / PRS 101 / LMG12228)) (UniProt Q51559); test: Modulation of Pseudomonas aeruginosa lacZ-fused rhlA expressed in Escherichia coli DH5alpha co-expressing Ptac-rhlR assessed as C4-AHL-induced effect at 0.35 mM after 4 hrs by beta-galactosidase assay relative to control; outline: as §3
# [27] = biological target: T1, Acyl-homoserine-lactone synthase (Pseudomonas aeruginosa (strain ATCC 15692 / PAO1 / 1C / PRS 101 / LMG12228)); test: Modulation of Pseudomonas aeruginosa lacZ-fused lasI expressed in Escherichia coli DH5alpha co-expressing pBAD-lasR assessed as 3-oxo-C12-AHL-induced effect at 0.52 mM after 3 hrs by beta-galactosidase assay relative to control; outline: as §1
# [28] = biological target: 3-(3-hydroxydecanoyloxy)decanoate synthase (Pseudomonas aeruginosa (strain ATCC 15692 / PAO1 / 1C / PRS 101 / LMG12228)) (UniProt Q51559); test: Modulation of Pseudomonas aeruginosa lacZ-fused rhlA expressed in Escherichia coli DH5alpha co-expressing Ptac-rhlR assessed as C4-AHL-induced effect at 0.52 mM after 4 hrs by beta-galactosidase assay relative to control; outline: as §3
smiles,measurement,setting,value
CCCCCCSC[C@@H]1CCC(O)N1 (mixture of isomers),Activity,[1],0%
same,Activity,[2],0%
same,Activity,[3],26%
same,Activity,[4],0%
same,Activity,[5],0%
same,Activity,[6],0.2%
same,Activity,[7],109%
same,Activity,[8],0%
CCCCCCCCCSC[C@@H]1CCC(=O)N1,Activity,[9],137%
same,Activity,[10],6%
same,Activity,[11],26%
same,Activity,[12],72%
same,Activity,[13],108%
same,Activity,[14],95%
same,Activity,[15],18%
same,Activity,[16],115%
CCCCCCCCCCCCSC[C@@H]1CCC(=O)N1,Activity,[17],11%
same,Activity,[18],109%
same,Activity,[19],52%
same,Activity,[20],106%
same,Activity,[21],103%
same,Activity,[22],18%
same,Activity,[23],106%
same,Activity,[24],32%
CCCCCCCCCSC[C@H]1NC(=O)[C@H](O)[C@@H]1O,Activity,[25],87%
same,Activity,[19],93%
same,Activity,[2],135%
same,Activity,[26],117%
same,Activity,[5],63%
same,Activity,[21],106%
same,Activity,[27],80%
same,Activity,[28],115%
